Results reported in ChEMBL document CHEMBL2311339, “Identification of GZD824 as an orally bioavailable inhibitor that targets phosphorylated and nonphosphorylated breakpoint cluster region-Abelson (Bcr-Abl) kinase and overcomes clinically acquired mutation-induced resistance against imatinib” (J Med Chem, 2013).
Activity calls are given as the source filed them. The calls are words filed in the database; no cut-off is given here.

Columns and labels:
BaF3 [1] = experiment: Antitumor activity against mouse BA/F3 cells expressing BCR-ABL E255K mutant allografted in po dosed SCID mouse assessed as reduction of hepatosplenomegaly administered qd for 14 days; format: functional, organism-based
BaF3 [2] = experiment: Antitumor activity against mouse BA/F3 cells expressing BCR-ABL G250E mutant allografted in po dosed SCID mouse assessed as reduction of hepatosplenomegaly administered qd for 14 days; format: functional, organism-based
BaF3 [3] = experiment: Antitumor activity against mouse BA/F3 cells expressing BCR-ABL T315I mutant allografted in SCID mouse assessed as induction of tumor regression at 20 mg/kg/day, po qd for 14 days; format: functional, organism-based
In short: (§1)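 Ba/F3 cells stably expressing Bcr-Abl (wild type or mutant) were grown in RPMI 1640 with 10% FBS and no IL-3, then suspended in saline (2.5 × 10^7 cells/mL) and given as 0.2 mL s.c. in the right flank. Groups were randomised at 100−200 mm3. Once-daily oral gavage for 14 days in DMSO/Cremophor/ethanol/saline vehicle; reference imatinib 50 or 100 mg/kg/day. Volume L × W²/2 every 2 days; n = 10; t test versus vehicle.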

BaF3 [4] = experiment: Antitumor activity against mouse BA/F3 cells expressing BCR-ABL T315I mutant allografted in SCID mouse assessed as inhibition of tumor growth at 5 to 10 mg/kg/day, po qd for 14 days; format: functional, organism-based; in short: as §1
Mus musculus = experiment: Toxicity in human K562 cells xenografted mouse assessed as body weight loss relative to vehicle-treated control; format: organism-based; details: in vivo
In short: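 K562 cells (2.5 × 10^7 cells/mL in normal saline, 0.2 mL) were injected subcutaneously into the right flank. Mice were randomized once mean tumor volume reached 100−200 mm3, n = 10 per group. Dosing was by oral gavage once daily for 14 days in 1% DMSO/22.5% Cremophor/7.5% ethanol/69% saline. Tumor volume (L × W²/2) and body weight were measured every 2 days; unpaired t test versus vehicle.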

K562 [5] = experiment: Antitumor activity against human K562 cells xenografted in mouse assessed as decrease in tumor recurrence at 2 mg/kg, po qd for 20 days; format: functional, organism-based; design: dose 2 mg/kg
K562 [6] = experiment: Antitumor activity against human K562 cells xenografted in mouse assessed as eradication of tumor at 5 to 10 mg/kg, po qd for 6 days; format: functional, organism-based
[7] = Plasma concentration in rat after 12 hrs; format: ADME
In short: (§2)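 Bismesylate salt given to rats as a single iv dose of 5 mg/kg or a single oral dose of 25 mg/kg. Plasma drug levels were followed over time to derive the PK parameters. The 12 h and 24 h plasma levels come from the oral 25 mg/kg dose.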

[8] = Mean residence time in rat at 25 mg/kg, po; format: ADME, organism-based; design: dose 25 mg/kg, route oral; details: in vivo; in short: as §2
[9] = Tmax in rat at 25 mg/kg, po; format: ADME, organism-based; design: dose 25 mg/kg, route oral; details: in vivo; in short: as §2
[10] = Volume of distribution at steady state in rat at 5 mg/kg, iv; format: ADME, organism-based; design: dose 5 mg/kg, route intravenous; details: in vivo, read-out: Vdss
In short: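 Test compound given to rats as its bismesylate salt in a single dose, 5 mg/kg iv or 25 mg/kg by mouth. Plasma drug levels were monitored after dosing, and PK parameters including Vss were reported per route.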

[11] = Clearance in rat at 5 mg/kg, iv; format: ADME, organism-based; design: dose 5 mg/kg, route intravenous; details: in vivo; in short: as §2
Cytochrome P450 2C19 = Cytochrome P450 2C19 (Homo sapiens, UniProt P33261); experiment: Inhibition of human recombinant CYP2C19 after 30 mins; format: ADME
Cytochrome P450 2C19, sequence (P33261 whole entry): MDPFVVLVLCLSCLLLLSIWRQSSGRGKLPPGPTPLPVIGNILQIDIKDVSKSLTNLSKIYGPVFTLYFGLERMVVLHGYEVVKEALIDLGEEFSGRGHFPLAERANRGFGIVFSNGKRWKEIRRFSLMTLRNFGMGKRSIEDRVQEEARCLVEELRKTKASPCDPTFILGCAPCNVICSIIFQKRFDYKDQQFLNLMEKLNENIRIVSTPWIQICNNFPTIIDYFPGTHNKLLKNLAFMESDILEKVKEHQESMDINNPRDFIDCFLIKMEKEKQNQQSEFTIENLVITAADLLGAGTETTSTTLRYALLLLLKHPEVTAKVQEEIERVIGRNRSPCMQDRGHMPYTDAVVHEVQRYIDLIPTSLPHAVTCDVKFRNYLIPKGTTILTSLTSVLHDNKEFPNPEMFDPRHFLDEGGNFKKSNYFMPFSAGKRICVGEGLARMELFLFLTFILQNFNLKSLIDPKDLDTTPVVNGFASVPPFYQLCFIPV

Cytochrome P450 1A2 = Cytochrome P450 1A2 (Homo sapiens, UniProt P05177); experiment: Inhibition of human recombinant CYP1A2 at 30 uM after 30 mins; format: ADME; details: recombinant enzyme, 0.5 h
Cytochrome P450 1A2, sequence (P05177 whole entry): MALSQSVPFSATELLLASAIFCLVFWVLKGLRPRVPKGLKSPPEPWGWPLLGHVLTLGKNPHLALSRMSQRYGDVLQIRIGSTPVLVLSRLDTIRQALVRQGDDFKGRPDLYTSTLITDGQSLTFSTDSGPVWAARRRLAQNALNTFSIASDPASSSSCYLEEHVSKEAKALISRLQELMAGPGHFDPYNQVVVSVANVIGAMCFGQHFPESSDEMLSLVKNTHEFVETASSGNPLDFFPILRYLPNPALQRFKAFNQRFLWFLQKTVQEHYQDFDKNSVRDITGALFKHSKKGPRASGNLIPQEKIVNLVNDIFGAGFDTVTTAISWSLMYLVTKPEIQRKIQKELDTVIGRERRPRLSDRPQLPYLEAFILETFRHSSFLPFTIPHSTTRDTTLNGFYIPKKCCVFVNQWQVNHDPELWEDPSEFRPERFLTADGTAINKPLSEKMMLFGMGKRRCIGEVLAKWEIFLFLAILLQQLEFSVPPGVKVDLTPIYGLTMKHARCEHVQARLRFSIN

Cytochrome P450 2D6 = Cytochrome P450 2D6 (Homo sapiens, UniProt P10635); experiment: Inhibition of human recombinant CYP2D6 at 30 uM after 30 mins; format: ADME; details: recombinant enzyme, 0.5 h
Cytochrome P450 3A4 = Cytochrome P450 3A4 (Homo sapiens, UniProt P08684); experiment: Inhibition of human recombinant CYP3A4 at 30 uM after 30 mins; format: ADME; details: recombinant enzyme, 0.5 h
Cytochrome P450 3A4, sequence (P08684 whole entry): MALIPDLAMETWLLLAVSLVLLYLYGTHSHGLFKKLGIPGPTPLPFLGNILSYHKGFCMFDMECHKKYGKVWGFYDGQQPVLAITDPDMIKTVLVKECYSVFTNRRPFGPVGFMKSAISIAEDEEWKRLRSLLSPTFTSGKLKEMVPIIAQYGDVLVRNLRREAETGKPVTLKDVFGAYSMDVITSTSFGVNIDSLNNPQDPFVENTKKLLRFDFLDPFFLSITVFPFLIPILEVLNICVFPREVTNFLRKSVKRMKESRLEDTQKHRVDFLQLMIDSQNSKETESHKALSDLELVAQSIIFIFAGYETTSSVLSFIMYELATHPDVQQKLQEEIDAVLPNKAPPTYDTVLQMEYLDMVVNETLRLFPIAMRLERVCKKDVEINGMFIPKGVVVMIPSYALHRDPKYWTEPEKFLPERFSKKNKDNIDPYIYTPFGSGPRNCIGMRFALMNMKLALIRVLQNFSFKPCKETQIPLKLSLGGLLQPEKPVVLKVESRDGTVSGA

U-937 = experiment: Cytotoxicity against human U937 cells […] assessed as growth inhibition after 72 hrs by CCK-8 assay; format: functional, cell-based; details: U-937, 72 h
In short: (§3)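 Log-phase human leukemia cells were seeded at about 3000 cells/well and treated 24 h later for 72 h. CCK-8 was then incubated with the cells for 3 h and read as OD450 − OD650. Viability was normalized to vehicle wells and cell-free blanks, and IC50 taken as the mean of three experiments.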

[12] = Cytotoxicity against human SUP-B15 cells expressing BCR-ABL assessed as growth inhibition after 72 hrs by CCK-8 assay; format: functional, cell-based; details: SUP-B15, 72 h; in short: as §3
[13] = Cytotoxicity against mouse BA/F3 cells expressing BCR-ABL E355G mutant assessed as growth inhibition after 72 hrs by CCK-8 assay; details: BaF3, 72 h
[14] = Cytotoxicity against mouse BA/F3 cells expressing BCR-ABL F317V mutant assessed as growth inhibition after 72 hrs by CCK-8 assay; details: BaF3, 72 h
[15] = Cytotoxicity against mouse BA/F3 cells expressing BCR-ABL Y253F mutant assessed as growth inhibition after 72 hrs by CCK-8 assay; details: BaF3, 72 h
[16] = target: Angiopoietin-1 receptor (Homo sapiens) (UniProt Q02763); experiment: Binding affinity to TIE2 (unknown origin) at 10 nM after 2 hrs by FRET assay
Angiopoietin-1 receptor (Homo sapiens), sequence (Q02763 whole entry): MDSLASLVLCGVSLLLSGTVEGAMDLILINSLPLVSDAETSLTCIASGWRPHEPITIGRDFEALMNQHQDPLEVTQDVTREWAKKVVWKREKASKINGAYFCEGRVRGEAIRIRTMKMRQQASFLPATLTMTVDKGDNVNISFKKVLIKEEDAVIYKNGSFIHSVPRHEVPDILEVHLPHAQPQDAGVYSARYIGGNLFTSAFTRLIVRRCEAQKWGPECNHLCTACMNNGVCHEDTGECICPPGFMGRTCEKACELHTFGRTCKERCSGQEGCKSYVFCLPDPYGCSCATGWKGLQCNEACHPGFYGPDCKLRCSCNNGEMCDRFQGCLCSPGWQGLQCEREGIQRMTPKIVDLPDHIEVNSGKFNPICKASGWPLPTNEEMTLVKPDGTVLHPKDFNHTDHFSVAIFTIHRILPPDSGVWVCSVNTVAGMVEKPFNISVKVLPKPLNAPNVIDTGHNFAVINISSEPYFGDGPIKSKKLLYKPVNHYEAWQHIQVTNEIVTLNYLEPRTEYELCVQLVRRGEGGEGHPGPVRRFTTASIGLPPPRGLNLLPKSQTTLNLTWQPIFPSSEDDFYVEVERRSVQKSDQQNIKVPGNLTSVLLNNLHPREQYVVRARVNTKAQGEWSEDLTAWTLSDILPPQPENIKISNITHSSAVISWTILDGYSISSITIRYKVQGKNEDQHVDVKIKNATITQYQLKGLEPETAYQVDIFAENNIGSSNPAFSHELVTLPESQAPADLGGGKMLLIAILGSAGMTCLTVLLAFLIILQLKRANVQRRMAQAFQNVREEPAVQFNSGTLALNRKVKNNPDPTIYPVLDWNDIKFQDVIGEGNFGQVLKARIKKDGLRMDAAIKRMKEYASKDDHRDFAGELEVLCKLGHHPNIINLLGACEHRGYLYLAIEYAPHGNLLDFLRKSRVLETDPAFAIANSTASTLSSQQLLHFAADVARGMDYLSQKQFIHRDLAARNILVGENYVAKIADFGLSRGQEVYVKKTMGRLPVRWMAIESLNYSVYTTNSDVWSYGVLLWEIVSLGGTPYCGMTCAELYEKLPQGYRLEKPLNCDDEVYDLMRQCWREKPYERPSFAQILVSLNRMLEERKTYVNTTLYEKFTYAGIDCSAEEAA

[17] = target: Proto-oncogene tyrosine-protein kinase receptor Ret (Homo sapiens) (UniProt P07949); experiment: Binding affinity to RET (unknown origin) at 10 nM after 2 hrs by FRET assay
Proto-oncogene tyrosine-protein kinase receptor Ret (Homo sapiens), sequence (P07949 whole entry): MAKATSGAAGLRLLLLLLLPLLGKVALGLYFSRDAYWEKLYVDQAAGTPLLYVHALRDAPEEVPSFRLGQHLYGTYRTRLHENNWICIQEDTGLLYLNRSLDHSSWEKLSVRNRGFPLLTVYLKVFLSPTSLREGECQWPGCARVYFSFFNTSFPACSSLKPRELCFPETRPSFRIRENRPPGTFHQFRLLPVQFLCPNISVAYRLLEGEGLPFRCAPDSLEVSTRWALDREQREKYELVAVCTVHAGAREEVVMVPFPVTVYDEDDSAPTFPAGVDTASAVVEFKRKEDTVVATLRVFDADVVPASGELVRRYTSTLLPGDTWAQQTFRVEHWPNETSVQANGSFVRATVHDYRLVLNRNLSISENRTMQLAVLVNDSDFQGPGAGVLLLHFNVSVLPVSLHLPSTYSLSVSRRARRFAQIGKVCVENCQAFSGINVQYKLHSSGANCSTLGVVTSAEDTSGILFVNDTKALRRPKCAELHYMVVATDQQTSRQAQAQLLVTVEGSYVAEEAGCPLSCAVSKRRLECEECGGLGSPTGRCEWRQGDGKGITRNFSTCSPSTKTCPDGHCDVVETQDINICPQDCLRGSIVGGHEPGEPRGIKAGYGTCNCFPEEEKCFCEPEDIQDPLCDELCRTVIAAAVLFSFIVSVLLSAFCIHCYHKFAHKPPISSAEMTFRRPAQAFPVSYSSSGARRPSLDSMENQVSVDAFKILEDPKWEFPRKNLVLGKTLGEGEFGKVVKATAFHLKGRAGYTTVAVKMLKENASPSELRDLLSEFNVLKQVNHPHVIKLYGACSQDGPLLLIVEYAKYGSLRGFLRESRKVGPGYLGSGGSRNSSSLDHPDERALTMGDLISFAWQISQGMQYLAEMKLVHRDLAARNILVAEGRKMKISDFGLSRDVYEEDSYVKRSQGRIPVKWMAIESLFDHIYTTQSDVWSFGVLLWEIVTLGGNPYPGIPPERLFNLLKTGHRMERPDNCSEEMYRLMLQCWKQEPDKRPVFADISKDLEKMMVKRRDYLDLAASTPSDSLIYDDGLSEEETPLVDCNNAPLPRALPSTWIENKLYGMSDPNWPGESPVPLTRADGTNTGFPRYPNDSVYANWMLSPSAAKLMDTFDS

[18] = target: Serine/threonine-protein kinase B-raf (Homo sapiens) (UniProt P15056); experiment: Binding affinity to BRAF (unknown origin) at 10 nM after 2 hrs by FRET assay
[19] = target: Epithelial discoidin domain-containing receptor 1 (Homo sapiens) (UniProt Q08345); experiment: Binding affinity to DDR1 (unknown origin) at 10 nM after 2 hrs by FRET assay
Epithelial discoidin domain-containing receptor 1 (Homo sapiens), sequence (Q08345 whole entry, the tested form may be a part): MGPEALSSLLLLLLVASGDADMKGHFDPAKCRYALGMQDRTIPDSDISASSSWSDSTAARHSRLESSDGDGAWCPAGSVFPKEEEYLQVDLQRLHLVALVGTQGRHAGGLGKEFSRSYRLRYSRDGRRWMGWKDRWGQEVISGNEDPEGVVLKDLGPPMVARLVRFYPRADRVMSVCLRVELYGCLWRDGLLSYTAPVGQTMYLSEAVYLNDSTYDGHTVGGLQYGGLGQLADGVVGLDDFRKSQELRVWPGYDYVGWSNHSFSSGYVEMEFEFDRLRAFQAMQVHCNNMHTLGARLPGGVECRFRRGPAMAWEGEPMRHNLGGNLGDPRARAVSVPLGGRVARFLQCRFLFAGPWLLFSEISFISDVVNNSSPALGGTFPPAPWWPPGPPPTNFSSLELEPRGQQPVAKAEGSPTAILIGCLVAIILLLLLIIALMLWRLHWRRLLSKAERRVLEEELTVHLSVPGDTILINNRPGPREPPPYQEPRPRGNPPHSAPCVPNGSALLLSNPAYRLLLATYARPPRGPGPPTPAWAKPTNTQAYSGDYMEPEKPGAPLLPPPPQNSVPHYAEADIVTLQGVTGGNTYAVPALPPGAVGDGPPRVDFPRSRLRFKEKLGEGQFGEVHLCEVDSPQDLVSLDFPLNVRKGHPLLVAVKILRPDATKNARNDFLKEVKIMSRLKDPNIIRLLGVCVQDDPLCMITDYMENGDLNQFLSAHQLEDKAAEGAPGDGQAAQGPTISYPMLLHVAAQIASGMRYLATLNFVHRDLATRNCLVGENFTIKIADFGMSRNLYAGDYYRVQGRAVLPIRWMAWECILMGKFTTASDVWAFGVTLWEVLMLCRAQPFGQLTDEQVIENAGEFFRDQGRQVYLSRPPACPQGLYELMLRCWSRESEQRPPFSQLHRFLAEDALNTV

[20] = target: Fibroblast growth factor receptor (Homo sapiens) (UniProt P22607+P11362+P22455+P21802); experiment: Binding affinity to FGFR (unknown origin) at 10 nM after 2 hrs by FRET assay; format: protein assay
[21] = target: Tyrosine-protein kinase ABL1 (Homo sapiens, UniProt P00519, M351T); experiment: Binding affinity to phosphorylated ABL1 M351T mutant (unknown origin) after 1 hr
[22] = target: Tyrosine-protein kinase ABL1 (Homo sapiens, UniProt P00519, Q252H); experiment: Binding affinity to non phosphorylated ABL1 Q252H mutant (unknown origin) after 1 hr
[23] = target: T1, Tyrosine-protein kinase ABL1 (Homo sapiens, UniProt P00519, T315I); experiment: Binding affinity to non phosphorylated ABL1 T315I mutant (unknown origin) after 1 hr
[24] = target: Tyrosine-protein kinase ABL1 (Homo sapiens, UniProt P00519, E255K); experiment: Inhibition of human recombinant ABL1 E255K mutant expressed in insect cells after 30 mins by FRET assay; format: cell-based
[25] = target: T1, Tyrosine-protein kinase ABL1; format: cell-based
[26] = Half life in rat liver microsomes at 1 uM; format: ADME, Microsome
[27] = Intrinsic clearance in rat liver microsomes at 1 uM; format: ADME, Microsome; details: read-out: CLH
cells = details: Mus musculus, BaF3, 72 h

## Cc1ccc(C(=O)Nc2ccc(CN3CCN(C)CC3)c(C(F)(F)F)c2)cc1C#Cc1cnc2[nH]ncc2c1 [OLVEREMBATINIB]
BaF3 [1]
  Activity: Active
BaF3 [2]
  Activity: Active
BaF3 [3]
  Activity: Active
BaF3 [4]
  TGI: inactive
Mus musculus
  Activity: < 5%
K562 [5]
  Activity: inactive
K562 [6]
  Activity: Active
[7]
  concentration at 12 h: 270 nM
[8]
  MRT: 17.9 h
[9]
  Tmax: 4 h
[10]
  Vd: 13.7 L/kg
[11]
  clearance: 28.3 mL/min/kg
Cytochrome P450 2C19
  IC50: 990 nM
Cytochrome P450 1A2
  inhibition (INH): Not Active
Cytochrome P450 2D6
  inhibition (INH): Not Active
Cytochrome P450 3A4
  inhibition (INH): Not Active
U-937
  IC50: 390 nM
[12]
  IC50: 2.5 nM
[13]
  IC50: 2.6 nM
[14]
  IC50: 4 nM
[15]
  IC50: 11 nM
[16]
  Activity: inactive
[17]
  Activity: inactive
[18]
  Activity: inactive
[19]
  Activity: inactive
[20]
  Activity: inactive
[21]
  Kd: 0.23 nM
[22]
  Kd: 0.46 nM
[23]
  Kd: 0.71 nM
[24]
  IC50: 0.27 nM
[25]
  IC50: 0.68 nM
[26]
  half-life at 1 µM: 0.933 h
[27]
  microsomal CLint at 1 µM: 36.4 µL/min/mg
cells
  IC50: 6 nM
